Experimental data: ChEMBL document CHEMBL1122183, “Enhanced antitumor properties of 3'-(4-morpholinyl) and 3'-(4-methoxy-1-piperidinyl) derivatives of 3'-deaminodaunorubicin” (1982)
“And” between values parts separate entries of the source, which are not always exact repeats. Identical values can stand only once.

Assays:
L1210 [1] = assay: Concentration of drug necessary to reduce by 50% the incorporation of tritiated uridine in the RNA of actively growing L1210 cells.; assay type: functional, Mus musculus; conditions: read-out: ED50 (the source's name)
Method in brief: (§1)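 Actively growing L1210 cells. Drug first dissolved in Me2SO, giving 1% final Me2SO. Incorporation of [3H]thymidine into DNA and [3H]uridine into RNA measured. ED50 is the drug concentration that reduces incorporation by 50%.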

L1210 [2] = assay: Concentration of drug necessary to reduce by 50% the incorporation of tritiated thymidine in the DNA of actively growing L1210 cells; assay type: functional, Mus musculus; conditions: read-out: ED50 (the source's name); method in brief: as §1
Mus musculus = species: Mus musculus; assay: Percentage rate of O2 consumption by liver microsomes and NADPH in the presence compared to the rate in presence of doxorubicin.; assay type: functional
Method in brief: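 Rate of O2 consumption by liver microsomes with NADPH measured with the analogue at a single drug concentration. Expressed as a percentage of the rate obtained with doxorubicin.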

Nucleic Acid = assay: Thermal denaturation temperature (Tm) of isolated calf thymus helical DNA was measured; assay type: functional; conditions: Bos taurus
Method in brief: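 Calf thymus DNA (P) 5.2 × 10^-5 M and drug 5.2 × 10^-6 M in 0.01 M phosphate buffer, pH 7, with EDTA and 5% final Me2SO. ΔTm is Tm of the DNA–drug complex minus Tm of DNA alone. Values <1 are read as insignificant binding.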

P388 = assay: Antitumor efficacy at optimal dose of compound was measured against P388 leukemia in mice; assay type: functional, Mus musculus
Method in brief: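 Mice inoculated ip with P388 cells on day 0, then dosed on days 5, 9 and 13 across a series of doses, under NCI protocols. % T/C is the ratio of mean survival time of treated to untreated mice ×100; T/C >120 taken as active. Values are averages of two tests, or one test where only one was run.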

SMILES	EC50 (L1210 [1]; Mus musculus, L1210) [nM]	EC50 (L1210 [2]; Mus musculus, L1210) [nM]	EC50 (L1210 [1])	EC50 (L1210 [2])	O2 consumption (Mus musculus) [%]	ΔTm (Nucleic Acid) [°C]	T/C (P388) [%]
COc1cccc2c1C(=O)c1c(O)c3c(c(O)c1C2=O)C[C@@](O)(C(C)=O)C[C@@H]3OC1CC(NC2CCCCC2)C(O)C(C)O1 (stereo partly specified)	16000	64000	–	–	57	0.7	–
COc1cccc2c1C(=O)c1c(O)c3c(c(O)c1C2=O)C[C@@](O)(C(C)=O)C[C@@H]3OC1CC(NC2CCOCC2)C(O)C(C)O1 (stereo partly specified)	610	2000	–	–	68	4	136
COc1cccc2c1C(=O)c1c(O)c3c(c(O)c1C2=O)C[C@@](O)(C(C)=O)C[C@@H]3O[C@H]1C[C@H](N)[C@H](O)[C@H](C)O1 [DAUNORUBICIN]	330	660	–	–	–	–	130
COc1cccc2c1C(=O)c1c(O)c3c(c(O)c1C2=O)C[C@@](O)(C(=O)CO)C[C@@H]3O[C@H]1C[C@H](N)[C@H](O)[C@H](C)O1 [DOXORUBICIN]	580	1500	–	–	100	13.4	160
COc1cccc2c1C(=O)c1c(O)c3c(c(O)c1C2=O)C[C@@](O)(C(C)=O)C[C@@H]3OC1CC(N2CCOCC2)C(O)C(C)O1 (stereo partly specified)	–	–	100 nM and 14 nM	760 nM and 340 nM	25	6.1	166
COc1cccc2c1C(=O)c1c(O)c3c(c(O)c1C2=O)C[C@@](O)(C(C)=O)C[C@@H]3OC1CC(N2CCC(OC)CC2)C(O)C(C)O1 (stereo partly specified)	120	630	–	–	82	13.3	199

Now from value to molecule, other results behind:

EC50 (L1210 [1]; Mus musculus, L1210) [nM]	EC50 (L1210 [2]; Mus musculus, L1210) [nM]	EC50 (L1210 [1])	EC50 (L1210 [2])	SMILES	O2 consumption (Mus musculus) [%]	ΔTm (Nucleic Acid) [°C]	T/C (P388) [%]
530	2200	–	–	COc1cccc2c1C(=O)c1c(O)c3c(c(O)c1C2=O)C[C@@](O)(C(C)O)C[C@@H]3O[C@H]1C[C@H](N2CCOCC2)[C@H](O)[C@H](C)O1 (stereo partly specified)	29	4.1	153
80	580	–	–	COc1cccc2c1C(=O)c1c(O)c3c(c(O)c1C2=O)C[C@@](O)(C(C)O)C[C@@H]3O[C@H]1C[C@H](N2CCC(OC)CC2)[C@H](O)[C@H](C)O1 (stereo partly specified)	64	9.5	199
40	620	–	–	COc1cccc2c1C(=O)c1c(O)c3c(c(O)c1C2=O)C[C@@](O)(C(C)O)C[C@@H]3O[C@H]1C[C@H](N2CCCCC2)[C@H](O)[C@H](C)O1 (stereo partly specified)	–	12.9	162
50	500	–	–	COc1cccc2c1C(=O)c1c(O)c3c(c(O)c1C2=O)C[C@@](O)(C(C)=O)C[C@@H]3OC1CC(N2CCCCC2)C(O)C(C)O1 (stereo partly specified)	8	16.8	177
